# Activity calls are given as the source filed them.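 How the source made its calls, unless noted: active means GFP response above 150% of the DMSO level; inconclusive means fewer than 70 events counted for a yeast strain; inactive means the rest.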
# Tests used:
# [1] = RPL19A-GFP modulators, yeast TOR pathway, confirmation, cell-based, S. cerevisiae, flow cytometry, cherry picks, mother/daughter gates (AID 2270;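 active means GFP response below 50% of the DMSO control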); conditions: S. cerevisiae RPL19A-GFP strain, 3 h, at 10 µM, stronger effect = lower value, 100 = same GFP as DMSO wells
# [2] = LAP4-GFP expression modulators in yeast, confirmation, cell-based, cherry picks, flow cytometry, mother/daughter gates (AID 2271;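 active means GFP response above 150% of the DMSO control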;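 further: ratio of sample to DMSO plate mean so 100% equals DMSO level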); conditions: S. cerevisiae LAP4-GFP strain, 3 h, at 10 µM, stronger effect = higher value, 100 means same as DMSO control
# Method in brief: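 System: Alexa 633-stained baker's yeast GFP-fusion strain / Medium: synthetic complete (SC) yeast growth medium / Doses: compound at 10 µM, single point / Times: 3 h treatment at 30 °C with rotation / Detection: HT flow cytometry, GFP fluorescence channel / Benchmarks: DMSO-only negative wells, rapamycin 400 ng/mL positive wells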
# [3] = modulators of MEP2-GFP levels in yeast, confirmation, S. cerevisiae, flow cytometry GFP, cherry picks (AID 2272;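 active means GFP response above 150% of the DMSO control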;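 further: ratio of well signal to plate DMSO mean so 100% equals DMSO level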); conditions: S. cerevisiae MEP2-GFP strain, 3 h, at 10 µM, stronger effect = higher value
# [4] = AGP1-GFP expression modulators, hit retest, confirmation, cell-based, flow cytometry, S. cerevisiae, cherry picks (AID 2273);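 further: median GFP channel fluorescence over the whole cell population gate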; conditions: S. cerevisiae AGP1-GFP strain, 3 h, at 10 µM
# [5] = modulators of CIT2-GFP expression in yeast, confirmation, S. cerevisiae, GFP fusion, cherry picks, mother/daughter gates (AID 2274); conditions: S. cerevisiae CIT2-GFP strain, flow cytometry, 3 h, at 10 µM, stronger effect = higher value
# [6] = measured here: daughter cell gate
# [7] = measured here: mother cell gate
# [8] = measured here: daughter cell gate response
# [9] = measured here: mother cell gate response
Structure (SMILES),GFP response vs DMSO [1],"GFP response vs DMSO [1, 6] [%]","GFP response vs DMSO [1, 7] [%]",GFP response relative to DMSO [2],"GFP response relative to DMSO [2, 8] [%]","GFP response relative to DMSO [2, 9] [%]",GFP response vs DMSO [3],"GFP response, % of DMSO [4]","GFP response, % of DMSO [5]","GFP response, % of DMSO [5, 6] [%]","GFP response, % of DMSO [5, 7] [%]"
O=C(Cc1ccc(Cl)cc1)NNC(=S)NC(=O)c1cccs1,104% (inactive),104,104,150% (active),151,151,114% (inactive),102% (inactive),109% (inactive),115,104
C/C(=N/NS(=O)(=O)c1ccccc1)c1ccc(NC(=O)C(F)(F)F)cc1,102% (inactive),103,103,94.2% (inactive),95,94.6,99.5% (inactive),91% (inactive),95% (inactive),96.4,93.3
CCCOc1ccc(C(=O)NNC(=S)NC(=O)c2ccccc2)cc1,114% (inactive),111,113,149% (inactive),136,150,128% (inactive),98.3% (inactive),114% (inactive),116,108
CCC(CC)C(=O)Nc1cccc(/C(C)=N/NC(=O)c2ccccc2Cl)c1,98.6% (inactive),97,99.1,99.8% (inactive),103,99.3,102% (inactive),100% (inactive),100% (inactive),99.7,102
Cc1ccc(NC(=O)ON=C2CCCC2)cc1,101% (inactive),104,93.5,122% (inactive),115,121,109% (inactive),68.9% (inactive),167% (active),150,167
CCCC(=O)c1ccc(N2CCN(C(=O)c3ccc(Br)cc3)CC2)c(F)c1,101% (inactive),95.9,94,102% (inactive),99.2,99.3,102% (inactive),100% (inactive),105% (inactive),105,99.7
CN(C)c1ccc(N=Cc2nc(-c3ccccc3)oc2OC(=O)c2cccc(Cl)c2)cc1,101% (inactive),99.2,101,97.4% (inactive),97.2,99.3,100% (inactive),98.7% (inactive),102% (inactive),99.7,102
COc1ccc(CC(=O)NCc2ccccn2)cc1OC,97.6% (inactive),97.8,98,93.8% (inactive),95.6,96.2,100% (inactive),100% (inactive),97.8% (inactive),96.5,95.5
Cc1ccc(Nc2c(-c3ccccn3)nc3ccc(C)cn23)cc1,97.4% (inactive),106,98.6,148% (inactive),137,153,108% (inactive),82.9% (inactive),105% (inactive),121,93.3
CCCCc1nnc(NC(=O)c2nc3nccc(C)n3n2)s1,98.7% (inactive),98.3,99.8,96.5% (inactive),95,96.5,106% (inactive),104% (inactive),109% (inactive),109,110
CCc1ccc(-c2csc(NC(=O)COC(=O)CCc3nc4ccccc4s3)n2)cc1,105% (inactive),102,106,98.2% (inactive),97.5,98.4,103% (inactive),103% (inactive),106% (inactive),101,105
CC(=O)Oc1oc(-c2ccccc2)nc1C=Nc1ccccc1,102% (inactive),101,98.6,126% (inactive),119,130,97.2% (inactive),95.2% (inactive),90.3% (inactive),92.3,89.3
COC(=O)c1ccccc1NC(=O)c1nc(S(=O)(=O)Cc2ccccc2)ncc1Cl,102% (inactive),101,102,89% (inactive),92.5,92.1,100% (inactive),97.8% (inactive),104% (inactive),101,103
COc1ccc(-c2csc(NC(=O)CSc3nc(C)nc4sc(C(=O)O)c(C)c34)n2)cc1,100% (inactive),99,100,85.4% (inactive),87.9,89,102% (inactive),104% (inactive),102% (inactive),99.7,103
COc1ccc(-c2nc3cccc(C)n3c2NCc2ccco2)cc1OC,101% (inactive),99.5,100,100% (inactive),101,101,97.2% (inactive),99.5% (inactive),97.2% (inactive),99.3,97.1
Oc1c(C(Nc2cccc(C(F)(F)F)c2)c2ccncc2)ccc2cccnc12 (stereo unspecified),105% (inactive),104,102,135% (inactive),120,136,112% (inactive),94% (inactive),99.3% (inactive),102,94.5
O=S(=O)(c1ccc(-c2ccccc2)cc1)N1CCOCC1,96.7% (inactive),96.1,94.8,97.7% (inactive),97.5,97.4,103% (inactive),99.5% (inactive),95.8% (inactive),95.8,93.8
COc1ccc(N(CC(=O)N/N=C/c2cc(OC)ccc2OC)S(=O)(=O)c2ccccc2)cc1,96% (inactive),97.4,86.9,92.8% (inactive),96,92.9,96.2% (inactive),99.1% (inactive),99.7% (inactive),101,99.7
COc1cc(C)c(C)cc1S(=O)(=O)N1CCCCC1c1cccnc1 (stereo unspecified),98.4% (inactive),98.8,99.2,102% (inactive),105,99.5,99.5% (inactive),100% (inactive),96.4% (inactive),100,95.6
O=[N+]([O-])c1ccc(Sc2nc3ccccc3o2)c([N+](=O)[O-])c1,93.5% (inactive),93.4,92,157% (active),151,158,114% (inactive),96% (inactive),108% (inactive),109,100
Cc1ccc2c(c1)c1c(c(=O)n(-c3ccccc3C)c(=O)n1CC(=O)NCC1CCCO1)n2C (stereo unspecified),98.4% (inactive),99.9,97.2,102% (inactive),101,101,100% (inactive),98.3% (inactive),103% (inactive),103,102
O=C(/C=C/c1ccccc1)c1ccccc1O,103% (inactive),105,103,130% (inactive),130,129,153% (inactive),108% (inactive),137% (inactive),139,132
CC(C)NC(=O)c1ccccc1-c1nc(-c2ccccc2Cl)no1,97.2% (inactive),96.7,98,107% (inactive),103,108,97.8% (inactive),98.5% (inactive),91.3% (inactive),93.2,90.2
Cc1cccc(CS(=O)(=O)c2ncc(Cl)c(C(=O)Nc3c(C)cccc3C)n2)c1,106% (inactive),98.6,107,106% (inactive),101,107,105% (inactive),99.4% (inactive),100% (inactive),97.4,101
CCCCCCCCC/C(=N\O)c1ccccn1,85% (inactive),81.4,82.6,214% (active),170,213,108% (inactive),89.3% (inactive),97.2% (inactive),90.5,97.1
Cc1nnc(NC(=O)c2ccc(S(=O)(=O)N(C)Cc3ccccc3)cc2)o1,98.4% (inactive),98.1,98.2,101% (inactive),99.2,101,102% (inactive),91.2% (inactive),103% (inactive),101,102
